Reference: ChEMBL document CHEMBL2311423, “Novel carbocyclic nucleoside analogs suppress glomerular mesangial cells proliferation and matrix protein accumulation through ROS-dependent mechanism in the diabetic milieu” (Bioorg Med Chem Lett, 2013)
Active and inactive are the calls of the source. No cut-off for these calls is given here.

Legend:
Type in all cases: functional
[1] = Antidiabetic nephropathic activity in rat glomerular mesangial cells assessed as reduction of high-glucose induced fibronectin expression at 10 uM treated 12 to 24 hrs after serum-deprivation measured after 24 hrs by Western blot analysis relative to beta-actin expression
[2] = Antidiabetic nephropathic activity in rat glomerular mesangial cells assessed as reduction of high-glucose induced fibronectin expression at 1 uM treated 12 to 24 hrs after serum-deprivation measured after 24 hrs by Western blot analysis relative to beta-actin expression
[3] = Antidiabetic nephropathic activity in rat glomerular mesangial cells assessed as reduction of high-glucose induced NADPH-dependent ROS production by measuring NADPH oxidase activity at 1 uM treated 12 after serum-deprivation measured after 24 hrs by DHE staining
Procedure, shortened: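 Rat glomerular mesangial cells serum-deprived 12 h, then given high glucose (25 mM) for 24 h with or without compound. NADPH-dependent superoxide generation (NADPH oxidase activity) measured in parallel with DHE staining. Superoxide expressed as relative light units per mg protein.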

[4] = species: Rattus norvegicus; assay: Antidiabetic nephropathic activity in rat glomerular mesangial cells assessed as reduction of high-glucose induced cell proliferation at 1 to 10 uM treated 12 after serum-deprivation measured after 24 hrs by MTT assay
Procedure, shortened: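 Rat glomerular mesangial cells serum-deprived 12 h, then given high glucose (25 mM) for 24 h with or without compound at different concentrations. Proliferation read by MTT assay after 24 h, compared against normal-glucose cells.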

SMILES	Activity [1] [a.u.]	Activity [2] [a.u.]	Activity [3]	Activity [4]
CC(=O)OC[C@@H]1C[C@@H](n2cc(C)c(=O)n(C(=O)c3ccccc3)c2=O)C[C@@H]1COC(C)=O	40	65		
CC(=O)OC[C@@H]1C[C@@H](n2ccc(=O)n(C(=O)c3ccccc3)c2=O)C[C@@H]1COC(C)=O	57	64		
CCOC(=O)[C@H]1C[C@H](n2cc(C)c(=O)n(C(=O)c3ccccc3)c2=O)C[C@H]1C(=O)OCC	66	68		
CCOC(=O)[C@H]1C[C@H](n2ccc(=O)n(C(=O)c3ccccc3)c2=O)C[C@H]1C(=O)OCC	20	26	Active	Active
CC(=O)OC[C@@H]1CC(n2cc(C)c(=O)n(C(=O)c3ccccc3)c2=O)C[C@H]1COC(C)=O (racemic)	53	59		
CC(=O)OC[C@@H]1CC(n2ccc(=O)n(C(=O)c3ccccc3)c2=O)C[C@H]1COC(C)=O (racemic)	52	55		
CCOC(=O)[C@@H]1CC(n2cc(C)c(=O)n(C(=O)c3ccccc3)c2=O)C[C@H]1C(=O)OCC (racemic)	20	25	Active	Active
CCOC(=O)[C@@H]1CC(n2ccc(=O)n(C(=O)c3ccccc3)c2=O)C[C@H]1C(=O)OCC (racemic)	60	67		
